ChEMBL document CHEMBL1150787, “The L80I substitution in the reverse transcriptase domain of the hepatitis B virus polymerase is associated with lamivudine resistance and enhanced viral replication in vitro” (Antimicrob Agents Chemother, 2007)
Active and inactive are the calls of the source. No cut-off for these calls is given here.

Columns and labels:
HBV genotype D [1] = experiment: Effect on replication efficiency of HBV genotype D with reverse transcriptase L80I mutation in human Huh7 cells assessed as decrease in viral replication yield at 1 uM after 5 days relative to control; type: functional, hepatitis B virus genotype D, Huh-7; design: scale not given: the % may be the effect or the level left
Procedure, shortened: (§1)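 Huh7 transfectants were cultured for 5 days with or without 1 μM LMV. Intracellular core-associated HBV DNA was measured by Southern blot and densitometry. Yields were corrected for transfection efficiency by HBsAg in supernatant (IMX immunoassay) and expressed relative to the mean of uninhibited controls (1.0). Each value comes from at least three experiments.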

HBV genotype D [2] = experiment: Antiviral activity against HBV genotype D with reverse transcriptase L180M/M204I mutation in human Huh7 cells assessed as inhibition of viral replication after 5 days; type: functional, organism-based; settings: hepatitis B virus genotype D; Huh-7
Procedure, shortened: (§2)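 Huh7 cells grown in DMEM with 10% FBS at 37°C and 5% CO₂, then transiently transfected with each HBV construct. Cultures were exposed continuously to LMV at 0, 0.001, 0.01, 0.1, 1 or 10 μM for 5 days. Intracellular core-associated HBV DNA was quantified by Southern blot, autoradiography and densitometry, normalised to untreated controls. EC50 was taken from a three-parameter logistic fit of three pooled assays.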

HBV genotype D [3] = experiment: Effect on replication efficiency of HBV genotype D with reverse transcriptase L80I/M204I mutation in human Huh7 cells assessed as increase in viral replication yield at 1 uM after 5 days relative to control; type: functional, hepatitis B virus genotype D, Huh-7; procedure, shortened: as §1
HBV genotype D [4] = experiment: Antiviral activity against HBV genotype D with reverse transcriptase L180M/M204I mutation in human Huh7 cells assessed as viral replication yield at 1 uM after 5 days relative to control; type: functional, hepatitis B virus genotype D, Huh-7; procedure, shortened: as §1
HBV genotype D [5] = experiment: Effect on replication efficiency of HBeAg-deficient HBV genotype D with precore G1896A mutation and reverse transcriptase L80I mutation in human Huh7 cells assessed as decrease viral replication yield at 1 uM after 5 days relative to control; type: functional, hepatitis B virus genotype D, Huh-7; design: scale not given: the % may be the effect or the level left; procedure, shortened: as §1
HBV genotype D [6] = experiment: Effect on replication efficiency of HBeAg-deficient HBV genotype D with precore G1896A mutation and reverse transcriptase L80I/M204I mutation in human Huh7 cells assessed as decrease in viral replication yield at 1 uM after 5 days relative to control; type: functional, hepatitis B virus genotype D, Huh-7; design: scale not given: the % may be the effect or the level left; procedure, shortened: as §1
HBV genotype D [7] = experiment: Antiviral activity against HBV genotype D in human Huh7 cells assessed as viral replication yield at 1 uM after 5 days relative to control; type: functional, hepatitis B virus genotype D, Huh-7
Procedure, shortened: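 Transiently transfected Huh7 cells were cultured for 5 days with or without 1 μM LMV. Intracellular core-associated HBV DNA was measured by Southern blot, corrected for transfection efficiency using supernatant HBsAg (IMX enzyme immunoassay), and expressed relative to the mean of the uninhibited controls (set to 1.0). Data come from at least three experiments.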

HBV genotype D [8] = experiment: Antiviral activity against HBeAg-deficient HBV genotype D with precore G1896A mutation in human Huh7 cells assessed as inhibition of viral replication after 5 days; type: functional, organism-based; settings: Hepatitis B virus, Huh-7, 120 h; procedure, shortened: as §2
HBV genotype D [9] = experiment: Antiviral activity against HBeAg-deficient HBV genotype D with precore G1896A mutation and reverse transcriptase M204I mutation in human Huh7 cells assessed as viral replication yield at 1 uM after 5 days relative to control; type: functional, hepatitis B virus genotype D, Huh-7; procedure, shortened: as §1
HBV genotype D [10] = experiment: Antiviral activity against HBV genotype D with reverse transcriptase M204I mutation in human Huh7 cells assessed as viral replication yield at 1 uM after 5 days relative to control; type: functional, hepatitis B virus genotype D, Huh-7; procedure, shortened: as §1
HBV genotype D [11] = experiment: Antiviral activity against HBeAg-deficient HBV genotype D with precore G1896A mutation and reverse transcriptase M204I mutation in human Huh7 cells assessed as inhibition of viral replication after 5 days; type: functional, organism-based; settings: hepatitis B virus genotype D; Huh-7; procedure, shortened: as §2
HBV genotype D [12] = experiment: Effect on replication efficiency of HBeAg-deficient HBV genotype D with precore G1896A mutation and reverse transcriptase L80I/L180M/M204I mutation in human Huh7 cells assessed as increase in viral replication yield at 1 uM after 5 days relative to control; type: functional, hepatitis B virus genotype D, Huh-7; procedure, shortened: as §1
HBV genotype D [13] = experiment: Antiviral activity against HBV genotype D with reverse transcriptase L80I/L180M/M204I mutation in human Huh7 cells assessed as viral replication yield at 1 uM after 5 days relative to control; type: functional, hepatitis B virus genotype D, Huh-7; procedure, shortened: as §1
HBV genotype D [14] = experiment: Antiviral activity against HBV genotype D in human Huh7 cells assessed as inhibition of viral replication after 5 days; type: functional, organism-based; settings: Hepatitis B virus, Huh-7, 120 h
Procedure, shortened: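 Huh7 cells (DMEM, 10% FBS, 37°C, 5% CO2) at 60–80% confluence were transiently transfected with a wild-type HBeAg-negative HBV clone or mutants. They were exposed continuously to LMV (0–10 μM) or ADV (0–10 μM). Day-5 intracellular core-associated HBV DNA was measured by Southern blot, autoradiography and densitometry, normalized to untreated controls. Three assays were pooled; EC50 came from a three-parameter logistic fit.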

HBV genotype D [15] = experiment: Antiviral activity against HBV genotype D with reverse transcriptase L80I mutation in human Huh7 cells assessed as viral replication yield at 1 uM after 5 days relative to control; type: functional, hepatitis B virus genotype D, Huh-7; procedure, shortened: as §1
HBV genotype D [16] = experiment: Antiviral activity against HBeAg-deficient HBV genotype D with precore G1896A mutation and reverse transcriptase L180M/M204I mutation in human Huh7 cells assessed as inhibition of viral replication after 5 days; type: functional, organism-based; settings: hepatitis B virus genotype D; Huh-7; procedure, shortened: as §2
HBV genotype D [17] = experiment: Antiviral activity against HBeAg-deficient HBV genotype D with precore G1896A mutation and reverse transcriptase L80I/M204I mutation in human Huh7 cells assessed as viral replication yield at 1 uM after 5 days relative to control; type: functional, hepatitis B virus genotype D, Huh-7; procedure, shortened: as §1
HBV genotype D [18] = experiment: Antiviral activity against HBeAg-deficient HBV genotype D with precore G1896A mutation and reverse transcriptase L180M/M204I mutation in human Huh7 cells assessed as viral replication yield at 1 uM after 5 days relative to control; type: functional, hepatitis B virus genotype D, Huh-7; procedure, shortened: as §1
HBV genotype D [19] = experiment: Antiviral activity against HBV genotype D with reverse transcriptase L80I mutation in human Huh7 cells assessed as inhibition of viral replication after 5 days; type: functional, organism-based; settings: Hepatitis B virus, Huh-7, 120 h; procedure, shortened: as §2
HBV genotype D [20] = experiment: Antiviral activity against HBV genotype D with reverse transcriptase L80I/M204I mutation in human Huh7 cells assessed as inhibition of viral replication after 5 days; type: functional, organism-based; settings: hepatitis B virus genotype D; Huh-7; procedure, shortened: as §2
HBV genotype D [21] = experiment: Antiviral activity against HBeAg-deficient HBV genotype D with precore G1896A mutation and reverse transcriptase L80I/L180M/M204I mutation in human Huh7 cells assessed as inhibition of viral replication after 5 days; type: functional, organism-based; settings: hepatitis B virus genotype D; Huh-7; procedure, shortened: as §2
HBV genotype D [22] = experiment: Antiviral activity against HBeAg-deficient HBV genotype D with precore G1896A mutation and reverse transcriptase L80I mutation in human Huh7 cells assessed as inhibition of viral replication after 5 days; type: functional, organism-based; settings: Hepatitis B virus, Huh-7, 120 h; procedure, shortened: as §2
HBV genotype D [23] = experiment: Effect on replication efficiency of HBV genotype D with reverse transcriptase L80I/L180M/M204I mutation in human Huh7 cells assessed as decrease in viral replication yield at 1 uM after 5 days relative to control; type: functional, hepatitis B virus genotype D, Huh-7; design: scale not given: the % may be the effect or the level left; procedure, shortened: as §1
HBV genotype D [24] = experiment: Antiviral activity against HBV genotype D with reverse transcriptase L80I/M204I mutation in human Huh7 cells assessed as viral replication yield at 1 uM after 5 days relative to control; type: functional, hepatitis B virus genotype D, Huh-7; procedure, shortened: as §1
HBV genotype D [25] = experiment: Antiviral activity against HBeAg-deficient HBV genotype D with precore G1896A mutation and reverse transcriptase L80I mutation in human Huh7 cells assessed as viral replication yield at 1 uM after 5 days relative to control; type: functional, hepatitis B virus genotype D, Huh-7; procedure, shortened: as §1
HBV genotype D [26] = experiment: Antiviral activity against HBeAg-deficient HBV genotype D with precore G1896A mutation in human Huh7 cells assessed as viral replication yield at 1 uM after 5 days relative to control; type: functional, hepatitis B virus genotype D, Huh-7; procedure, shortened: as §1
HBV genotype D [27] = experiment: Antiviral activity against HBeAg-deficient HBV genotype D with precore G1896A mutation and reverse transcriptase L80I/M204I mutation in human Huh7 cells assessed as inhibition of viral replication after 5 days; type: functional, organism-based; settings: hepatitis B virus genotype D; Huh-7; procedure, shortened: as §2
HBV genotype D [28] = experiment: Antiviral activity against HBV genotype D with reverse transcriptase L80I/L180M/M204I mutation in human Huh7 cells assessed as inhibition of viral replication after 5 days; type: functional, organism-based; settings: hepatitis B virus genotype D; Huh-7; procedure, shortened: as §2
HBV genotype D [29] = experiment: Antiviral activity against HBeAg-deficient HBV genotype D with precore G1896A mutation and reverse transcriptase L80I/L180M/M204I mutation in human Huh7 cells assessed as viral replication yield at 1 uM after 5 days relative to control; type: functional, hepatitis B virus genotype D, Huh-7; procedure, shortened: as §1
HBV genotype D [30] = experiment: Antiviral activity against HBV genotype D with reverse transcriptase M204I mutation in human Huh7 cells assessed as inhibition of viral replication after 5 days; type: functional, organism-based; settings: hepatitis B virus genotype D; Huh-7; procedure, shortened: as §2

What does the source list for `Nc1ccn([C@@H]2CS[C@H](CO)O2)c(=O)n1` [LAMIVUDINE]?
Activity (HBV genotype D [1]): 82%; Activity (HBV genotype D [2]): inactive; Activity (HBV genotype D [3]): 902%; fold change (FC) (HBV genotype D [4]): 0.65; Activity (HBV genotype D [5]): 88%; Activity (HBV genotype D [6]): 80%; fold change (FC) (HBV genotype D [7]): 0.33; EC50 (HBV genotype D [8]): 460 nM; fold change (FC) (HBV genotype D [9]): 1.4; fold change (FC) (HBV genotype D [10]): 0.38; Activity (HBV genotype D [11]): inactive; Activity (HBV genotype D [12]): 506%; fold change (FC) (HBV genotype D [13]): 0.34; EC50 (HBV genotype D [14]): 410 nM; fold change (FC) (HBV genotype D [15]): 0.06; Activity (HBV genotype D [16]): inactive; fold change (FC) (HBV genotype D [17]): 0.27; fold change (FC) (HBV genotype D [18]): 0.54; EC50 (HBV genotype D [19]): 30 nM; Activity (HBV genotype D [20]): inactive; Activity (HBV genotype D [21]): inactive; EC50 (HBV genotype D [22]): 30 nM; Activity (HBV genotype D [23]): 48%; fold change (FC) (HBV genotype D [24]): 3.76; fold change (FC) (HBV genotype D [25]): 0.04; fold change (FC) (HBV genotype D [26]): 0.35; Activity (HBV genotype D [27]): inactive; Activity (HBV genotype D [28]): inactive; fold change (FC) (HBV genotype D [29]): 3.27; Activity (HBV genotype D [30]): inactive
